pEC50: −log10 of the molar value. One block for each molecule: values may come before it. The source made the active and inactive calls. The rule behind the calls is not given here.
Columns and labels:
[1] = target: T1, Peroxisome proliferator-activated receptor alpha (Homo sapiens) (UniProt Q07869); experiment: Agonist activity at human PPARalpha ligand binding domain expressed in COS-1 cells co-transfected with Gal4 at 10 uM by luciferase reporter gene assay relative to control; assay type: cell-based
T1 sequence (whole entry): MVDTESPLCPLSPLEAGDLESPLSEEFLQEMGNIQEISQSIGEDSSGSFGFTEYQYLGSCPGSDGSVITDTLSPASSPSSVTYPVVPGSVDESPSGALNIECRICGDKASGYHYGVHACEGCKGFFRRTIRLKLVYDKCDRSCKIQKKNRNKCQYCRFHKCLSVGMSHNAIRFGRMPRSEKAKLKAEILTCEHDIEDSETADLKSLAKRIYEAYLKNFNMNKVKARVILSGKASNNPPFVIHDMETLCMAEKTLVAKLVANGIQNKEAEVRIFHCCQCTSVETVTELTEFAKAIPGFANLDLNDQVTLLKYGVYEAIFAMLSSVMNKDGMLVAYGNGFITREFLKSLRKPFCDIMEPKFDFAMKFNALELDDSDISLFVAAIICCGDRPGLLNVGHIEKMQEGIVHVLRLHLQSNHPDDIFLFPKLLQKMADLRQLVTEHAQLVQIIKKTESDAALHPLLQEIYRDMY
Procedure, shortened: (§1)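 COS-1 cells were seeded at 5 × 10⁴ cells/well and grown about 24 h at 37 °C under 5% CO₂ in DMEM with 10% charcoal-treated FCS. They were lipofected with a GAL4–PPAR ligand-binding-domain fusion plasmid plus a GAL4-responsive luciferase reporter. Medium was replaced at 4 h with medium containing compound; no-drug controls received 0.1% DMSO final. Cells were lysed after 24 h and luciferase was read. Results are reported as fold induction and EC50.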

[2] = Cmax in rat at 10 mg/kg, po; assay type: ADME, organism-based; set-up: dose 10 mg/kg, route oral; settings: in vivo
Procedure, shortened: (§2)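 Single oral dose of the sodium salt given to rats. Plasma profile used to derive AUC, Cmax, Tmax and bioavailability.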

[3] = Tmax in rat at 10 mg/kg, po; assay type: ADME, organism-based; set-up: dose 10 mg/kg, route oral; settings: in vivo; procedure, shortened: as §2
[4] = Oral bioavailability in rat at 10 mg/kg; assay type: ADME, organism-based; settings: in vivo; procedure, shortened: as §2
[5] = Half life in rat at 1 mg/kg, iv; assay type: ADME, organism-based; set-up: dose 1 mg/kg, route intravenous; settings: in vivo
Procedure, shortened: (§3)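 Single intravenous dose of the sodium salt given to rats. Plasma concentrations followed to derive AUC, half-life, plasma clearance and steady-state distribution volume.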

[6] = AUC in rat at 10 mg/kg, po; assay type: ADME, organism-based; set-up: dose 10 mg/kg, route oral; settings: plasma; procedure, shortened: as §2
[7] = Clearance in rat at 1 mg/kg, iv; assay type: ADME, organism-based; set-up: dose 1 mg/kg, route intravenous; settings: in vivo; procedure, shortened: as §3
[8] = tested on: Mus musculus; experiment: Toxicity in db/db mouse assessed as effect on food intake at 141 mg/kg administered with chow diet ad for 14 days; assay type: organism-based; set-up: dose 141 mg/kg; settings: in vivo, po, 336 h
Procedure, shortened: (§4)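 […] male db/db mice were randomised into four groups and dosed for 14 days through drug admixed in rodent chow; controls received plain chow. Blood glucose, body weight and food intake were monitored. Values are means of 6 animals/group, compared with vehicle by Dunnett's or Student's test.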

[9] = AUC in rat at 1 mg/kg, iv; assay type: ADME, organism-based; set-up: dose 1 mg/kg, route intravenous; settings: plasma; procedure, shortened: as §3
[10] = tested on: Mus musculus; experiment: Toxicity in db/db mouse assessed as increase of body weight at 141 mg/kg administered with chow diet ad for 14 days; assay type: organism-based; set-up: dose 141 mg/kg; settings: in vivo, po, 336 h; procedure, shortened: as §4
[11] = tested on: Mus musculus; experiment: Toxicity in db/db mouse assessed as increase of body weight at 15 mg/kg administered with chow diet ad for 14 days; assay type: organism-based; set-up: dose 15 mg/kg; settings: in vivo, po, 336 h; procedure, shortened: as §4
[12] = tested on: Mus musculus; experiment: Toxicity in db/db mouse assessed as effect on food intake at 15 mg/kg administered with chow diet ad for 14 days; assay type: organism-based; set-up: dose 15 mg/kg; settings: in vivo, po, 336 h; procedure, shortened: as §4
[13] = Volume of distribution at steady state in rat at 1 mg/kg, iv; assay type: ADME, organism-based; set-up: dose 1 mg/kg, route intravenous; settings: in vivo, read-out: Vdss; procedure, shortened: as §3
[14] = target: T2, Peroxisome proliferator-activated receptor gamma (Homo sapiens) (UniProt P37231); experiment: Agonist activity at human PPARgamma ligand binding domain expressed in COS-1 cells co-transfected with Gal4 by luciferase reporter gene assay relative to pioglitazone; assay type: cell-based
T2 sequence (whole entry): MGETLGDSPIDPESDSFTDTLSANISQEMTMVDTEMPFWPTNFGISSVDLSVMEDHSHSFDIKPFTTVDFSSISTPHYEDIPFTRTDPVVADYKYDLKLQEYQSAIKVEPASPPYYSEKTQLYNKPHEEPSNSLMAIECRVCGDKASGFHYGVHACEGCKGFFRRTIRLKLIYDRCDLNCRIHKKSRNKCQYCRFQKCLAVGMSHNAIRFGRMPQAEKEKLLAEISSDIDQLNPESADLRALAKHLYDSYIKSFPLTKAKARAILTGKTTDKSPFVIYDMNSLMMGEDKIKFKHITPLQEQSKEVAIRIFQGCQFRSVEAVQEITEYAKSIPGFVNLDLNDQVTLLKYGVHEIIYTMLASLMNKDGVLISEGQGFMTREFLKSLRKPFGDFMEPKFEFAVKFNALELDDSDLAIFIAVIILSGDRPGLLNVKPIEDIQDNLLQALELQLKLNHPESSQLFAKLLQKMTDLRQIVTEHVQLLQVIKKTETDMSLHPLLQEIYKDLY

[15] = organism: Homo sapiens; experiment: Selectivity ratio, ratio of EC50 for human PPARalpha ligand binding domain to EC50 for human PPARgamma ligand binding domain
[16] = target: T1, Peroxisome proliferator-activated receptor alpha (Homo sapiens); experiment: Agonist activity at human PPARalpha ligand binding domain expressed in COS-1 cells co-transfected with Gal4 by luciferase reporter gene assay relative to fenofibric acid; assay type: cell-based
[17] = target: T3, Peroxisome proliferator-activated receptor alpha (Homo sapiens, UniProt Q07869); experiment: Agonist activity at human PPARalpha ligand binding domain expressed in COS-1 cells co-transfected with Gal4 by luciferase reporter gene assay; assay type: cell-based; procedure, shortened: as §1
T3 sequence (Q07869 whole entry): T1 sequence (whole entry)

[18] = target: T4, Peroxisome proliferator-activated receptor gamma (Homo sapiens, UniProt P37231); experiment: Agonist activity at human PPARgamma ligand binding domain expressed in COS-1 cells co-transfected with Gal4 by luciferase reporter gene assay; assay type: cell-based
T4 sequence (P37231 whole entry): T2 sequence (whole entry)

[19] = target: T5, Peroxisome proliferator-activated receptor alpha (Mus musculus, UniProt P23204); experiment: Agonist activity at mouse PPARalpha ligand binding domain expressed in COS-1 cells co-transfected with Gal4 by luciferase reporter gene assay; assay type: cell-based; procedure, shortened: as §1
T5 sequence (P23204 whole entry): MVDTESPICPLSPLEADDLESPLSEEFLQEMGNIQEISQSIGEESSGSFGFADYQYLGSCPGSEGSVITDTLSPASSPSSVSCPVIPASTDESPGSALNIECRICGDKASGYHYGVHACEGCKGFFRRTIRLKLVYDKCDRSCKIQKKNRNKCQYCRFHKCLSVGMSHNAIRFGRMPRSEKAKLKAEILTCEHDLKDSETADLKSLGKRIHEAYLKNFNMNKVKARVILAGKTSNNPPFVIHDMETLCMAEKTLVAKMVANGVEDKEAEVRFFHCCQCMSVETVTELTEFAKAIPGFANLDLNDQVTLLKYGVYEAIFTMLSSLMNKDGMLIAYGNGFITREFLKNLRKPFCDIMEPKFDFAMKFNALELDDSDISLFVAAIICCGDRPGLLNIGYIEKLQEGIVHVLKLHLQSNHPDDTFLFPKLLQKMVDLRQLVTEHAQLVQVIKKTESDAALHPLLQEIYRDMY

[20] = tested on: Mus musculus; experiment: Antidiabetic activity in db/db mouse assessed as reduction of blood glucose level at 141 mg/kg administered with chow diet ad for 14 days; assay type: functional, organism-based; set-up: dose 141 mg/kg; procedure, shortened: as §4
[21] = target: T6, Peroxisome proliferator-activated receptor alpha (Mus musculus) (UniProt P23204); experiment: Agonist activity at mouse PPARalpha ligand binding domain expressed in COS-1 cells co-transfected with Gal4 by luciferase reporter gene assay relative to fenofibric acid; assay type: cell-based
T6 sequence (whole entry): T5 sequence (P23204 whole entry)

[22] = tested on: Mus musculus; experiment: Toxicity in db/db mouse assessed as effect on food intake at 41 mg/kg administered with chow diet ad for 14 days; assay type: organism-based; set-up: dose 41 mg/kg; settings: in vivo, po, 336 h; procedure, shortened: as §4
[23] = tested on: Mus musculus; experiment: Toxicity in db/db mouse assessed as increase of body weight at 41 mg/kg administered with chow diet ad for 14 days; assay type: organism-based; set-up: dose 41 mg/kg; settings: in vivo, po, 336 h; procedure, shortened: as §4
[24] = tested on: Mus musculus; experiment: Antidiabetic activity in db/db mouse assessed as reduction of blood glucose level at 41 mg/kg administered with chow diet ad for 14 days; assay type: functional, organism-based; set-up: dose 41 mg/kg; procedure, shortened: as §4

fold change (FC) [1]: 0.8
Compound: COc1ccc(C(=O)c2cccn2C/C=C/c2ccc(CC(=O)O)cc2)cc1

fold change (FC) [1]: 1
Compound: COc1ccc(C(=O)c2cccn2C/C=C/c2ccccc2CC(=O)O)cc1

fold change (FC) [1]: 1.6
Emax [14]: 37%
Ratio EC50 [15]: 11
Emax [16]: 43%
pEC50 [17]: 4.68
pEC50 [18]: 5.70
Compound: COc1ccc(C(=O)c2cccn2C/C=C/c2cccc(CC(=O)O)c2)cc1

fold change (FC) [1]: 1.1
Compound: Cc1ccccc1C(=O)c1cccn1C/C=C/c1cccc(OCC(=O)O)c1

fold change (FC) [1]: 5.8
Emax [14]: 16%
Ratio EC50 [15]: 1.9
Emax [16]: 42%
pEC50 [17]: 5.43
pEC50 [18]: 5.72
Compound: COc1ccc(C(=O)c2cccn2C/C=C/c2cccc(OCC(=O)O)c2)cc1

fold change (FC) [1]: 0.9
Emax [14]: 19%
Ratio EC50 [15]: > 7.5
pEC50 [17]: < 4.05
pEC50 [18]: 4.92
Compound: COc1ccc(C(=O)c2cc(C)cn2C/C=C/c2ccc(Cl)cc2C(=O)NS(C)(=O)=O)cc1

fold change (FC) [1]: 5.2
Emax [21]: 25%
Emax [14]: 17%
Ratio EC50 [15]: 1.5
Emax [16]: 37%
Compound: Cc1ccc(C(=O)c2cccn2C/C=C/c2cccc(OCC(=O)O)c2)cc1 [listing 2 of 2 here]
Activity [20]: Active

fold change (FC) [1]: 5.6
pEC50 [17]: 4.92
Compound: CC(C)(Oc1ccc(C(=O)c2ccc(Cl)cc2)cc1)C(=O)O [FENOFIBRIC ACID]

fold change (FC) [1]: 1.4
Compound: COc1cccc(C(=O)c2cccn2C/C=C/c2cccc(OCC(=O)O)c2)c1

The remaining lines, values behind:

Compound: COc1ccc(C(=O)c2cccn2C/C=C/c2ccc(OCC(=O)O)cc2)cc1
fold change (FC) [1]: 3.5

Compound: COc1ccc(C(=O)c2cccn2C/C=C/c2ccccc2OCC(=O)O)cc1
fold change (FC) [1]: 0.8

Compound: Cc1ccc(C(=O)c2cccn2C/C=C/c2cccc(OCC(=O)[O-])c2)cc1.[Na+]
Cmax [2]: 4300 ng/mL
Tmax [3]: 4 h
bioavailability [4]: 42%
half-life [5]: 3.2 h
AUC [6]: 59000 ng·h/mL
clearance [7]: 1.2 mL/min/kg
Activity [8]: Non-toxic
AUC [9]: 14000 ng·h/mL
Activity [10]: Non-toxic
Activity [11]: Non-toxic
Activity [12]: Non-toxic
Vd [13]: 0.3 L/kg

Compound: Cc1ccc(C(=O)c2cccn2C/C=C/c2cccc(OCC(=O)O)c2)cc1 [listing 1 of 2 here]
pEC50 [19]: 5.31
pEC50 [17]: 5.74
pEC50 [18]: 5.92

Compound: CCc1ccc(CCOc2ccc(CC3SC(=O)NC3=O)cc2)nc1 (stereo unspecified) [PIOGLITAZONE]
Activity [22]: Toxic
Activity [23]: Toxic
Activity [24]: Active

Compound: Cc1cccc(C(=O)c2cccn2C/C=C/c2cccc(OCC(=O)O)c2)c1
fold change (FC) [1]: 1.9

Compound: COc1ccccc1C(=O)c1cccn1C/C=C/c1cccc(OCC(=O)O)c1
fold change (FC) [1]: 0.9
